A short description of data set [1]: Antitumor activity against mouse Gardner lymphosarcoma allografted in C3H mouse assessed as tumor growth inhibition at 0.10 mg/kg, ip administered daily for 8 to 10 days. It is filed as functional. As to conditions: route intraperitoneal, read-out: TGI. An outline of the steps: (§1)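 Gardner lymphosarcoma in C3H mice; sulfate salts unless noted, given ip daily for 8–10 days, treatment starting 8 days after tumor implantation. Tumor growth inhibition scored as –, 0–25%; +, 26–50%; ++, 51–75%; +++, 76–100%; T, lethal to ≥5 of 10 animals per group. Average of one or more tests.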

Data set [2] has as its system Mus musculus. Briefly: Toxicity in C57BL/6 mouse allografted with mouse B16 cells assessed as animal death at 0.60 mg/kg, ip administered on days 1,5 and 9. Details: dose 0.6 mg/kg, route intraperitoneal. It is filed as organism-based. Conditions: in vivo, 0.6 mg/kg. An outline of the steps: (§2)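 B16 melanoma cells (10⁶ inoculum) implanted ip in C57BL/6 mice; groups of 10. Sulfate salts unless noted, given ip on days 1, 5 and 9. Single test. Survival prolongation is expressed as percent versus controls, with survivors counted on day 60. Toxic means deaths of ≥5 of 10 animals before the first control death.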

The test system of data set [3] is Mus musculus. Briefly: Toxicity in C57BL/6 mouse allografted with mouse B16 cells assessed as animal death at 0.90 mg/kg, ip administered on days 1,5 and 9. Conditions: in vivo, 0.9 mg/kg. On the set-up: dose 0.9 mg/kg, route intraperitoneal. The class given is organism-based. An outline of the steps:
as §2

The subject of data set [4] is B16. Briefly: Antitumor activity against mouse B16 cells allografted in C57BL/6 mouse assessed as prolongation of host survival at 0.30 mg/kg, ip administered on days 1,5 and 9. It is filed as functional. Conditions: route intraperitoneal. An outline of the steps:
as §2

Data set [5] relates to Mus musculus. As to the kind of experiment: Toxicity in C3H mouse allografted with mouse Gardner lymphosarcoma assessed as lethality at 0.30 mg/kg, ip administered daily for 8 to 10 days. The class given is organism-based. Details: dose 0.3 mg/kg, route intraperitoneal. Conditions: in vivo, 0.3 mg/kg. An outline of the steps:
(§3)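 Tumor-bearing mice given sulfate salts ip daily for 8–10 days; values are the average of one or more tests. Toxic means lethal to ≥5 of 10 animals per group.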

Data set [6] is described as follows: Antitumor activity against mouse Gardner lymphosarcoma allografted in C3H mouse assessed as tumor growth inhibition at 0.20 mg/kg, ip administered daily for 8 to 10 days. It is filed as functional. As to conditions: route intraperitoneal, read-out: TGI. An outline of the steps: as §1
In data set [7] the test system is Mus musculus. As to the kind of experiment: Toxicity in C3H mouse allografted with mouse Gardner lymphosarcoma assessed as lethality at 0.40 mg/kg, ip administered daily for 8 to 10 days. The class given is organism-based. Details: dose 0.4 mg/kg, route intraperitoneal. As to conditions: in vivo, 0.4 mg/kg. The gist of the method: as §3

Take `CC[C@]1(O)C[C@H]2CN(CCc3c([nH]c4ccccc34)[C@@](C(=O)OC)(c3cc4c(cc3OC)N(C)[C@H]3[C@@](O)(C(=O)NC5CCSC5=O)[C@H](O)[C@]5(CC)C=CCN6CC[C@]43[C@@H]65)C2)C1.O=S(=O)(O)O` (some centres not stated): the inhibition in vivo at 0.1 mg/kg in data set [1] amounted to 0%. Also, the Activity entry in data set [2], in data set [3], in data set [5] and in data set [7] was “Toxic” throughout. The survival at 0.3 mg/kg in data set [4] turned out to be 94%. Further, in data set [6], the inhibition in vivo at 0.2 mg/kg is 0%.

Source of the values: ChEMBL document CHEMBL3227917, “Structure-activity relationships of dimeric Catharanthus alkaloids. 2. Experimental antitumor activities of N-substituted deacetylvinblastine amide (vindesine) sulfates” (J Med Chem, 1979).
